Sampled rows, rich in hits. Any-hit rate of the full collection: about 1.8%.
PPC-1+TRAIL kill = compounds killing PPC-1 cancer cells with TRAIL present (potentiator screen, no TRAIL-free arm) | PPC-1 cells + TRAIL, ATPLite viability luminescence | AID 1443 | hit rate 0.41% among 220,000 | cell killing (% activity), % at 4 µM or 5 µM;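 active = cell killing above 50% in the first pass at 4 µM, then a duplicate retest at 5 µM averaging 50% or more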;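 also: plate controls were cells with TRAIL plus DMSO for no effect and medium-only wells lacking cells for full effect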
STAT1 inh = inhibitors of IFN-gamma induced STAT1 signaling | NIH 3T3 STAT1-luciferase reporter, luminescence | inhibition, % at 5.5 µM | hit rate 0.35% among 200,000;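 active = inhibition above a set limit, the mean inhibition across all tested compounds plus 3 SD, cut at about 34% in these data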;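 also: 0% = IFN-gamma with DMSO and 100% = IFN-gamma with 300 µM nifuroxazide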
STAT3 activator = activators of IL-6 induced STAT3 signaling; U3A cells, IL-6 STAT3-luciferase reporter, luminescence; 100% = signal with IL-6 EC80 alone; activation (% of control), % at 5.6 µM; hit rate 0.91% among 190,000; AID 871;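 active = activation above the screen-wide mean of compound activation plus 3 SD, cut at about 130% in these data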;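 also: 0% = background luminescence of wells with medium and substrate only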
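system = STAT3-luciferase reporter U3A cells | reagent = IL-6 stimulus at 33 ng/mL final | timing = 1 h compound pre-exposure, 6 h IL-6 stimulation, 37 °C | measured by = luminescence | evaluation = % activation versus median of IL-6-stimulated wells | control set = IL-6-only wells as 100% reference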
TRAIL sens C8 = sensitizes caspase-8 expressing cells to TRAIL; NB7+C8 cells + TRAIL, ATPlite viability luminescence; inhibition (viability loss, TRAIL sensitization), % at 10 µM; hit rate 1% among 360,000; AID 624354;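 active = compounds causing at least 50% loss of cell viability in the single-dose screen, relative to plate controls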
STAT3 blocker = reduces IL-6 driven STAT3 reporter signal; U3A cells, IL-6 STAT3-luciferase reporter, luminescence; host cell line lacks STAT1; inhibition, % at 5.5 µM; hit rate 0.89% among 190,000;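 active = inhibition above the mean inhibition across all screened compounds plus 3 SD, cut at about 44% in these data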;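 also: 0% = DMSO only wells and 100% = 100 µM nifuroxazide control wells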
Active calls of the source: *; . = no result shown.

SMILES | PPC-1+TRAIL kill | STAT1 inh | STAT3 activator | TRAIL sens C8 | STAT3 blocker
CC(C)N(CC(=O)Nc1ccc(Cl)cc1C(F)(F)F)C(=O)CCl | 24 | 46* | 49 | 95* | 65*
COc1ccccc1CNc1nc(NCc2ccc3occc3c2)c2sccc2n1 | . | . | . | 24 | .
CC1(C)N=C(N)N=C(N)N1c1ccccc1 | 14 | -3 | 102 | 85* | 0
CCc1cc2c(=O)c(-c3ccc4c(c3)OCCO4)coc2cc1OC(=O)c1ccco1 | 36 | -8 | 89 | 71* | 18
O=C(CC1C[C@H](C(=O)N2CCCCC2)[C@@]2(CCc3ccccc3)c3[nH]c4ccccc4c3CCN2C1=O)NCCC1=CCCCC1 (stereo not given in full) | . | . | . | 4 | .
COc1ccc(/C=C2\CCCC3C2=NN(C(=O)COC(=O)CNC(=O)c2ccccc2)C3c2ccc(OC)cc2)cc1 (stereo not given) | 20 | 12 | 94 | 59* | 6
COc1ccc([C@H]2C[C@H](O)[C@@H](n3cc(-c4ccc(F)cc4)nn3)CN2C(=O)c2cccs2)cc1 | . | . | . | 3 | .
N/C(=N\OC(=O)c1ccc(Br)cc1)c1cccc([N+](=O)[O-])c1 | . | . | . | -3 | .
CCC(C)N(CC(=O)Nc1cccc(C)c1C)C(=O)CCl (stereo not given) | 9 | 38* | 42 | 97* | 70*
Cn1nccc1C(=O)Oc1cccc(/C=N/NC(=O)c2ccccc2O)c1 | 36 | -6 | 71 | 53* | 38
CCCCC1CC2=C(C(=O)OC(C)(C)O2)C(c2ccc(Cl)cc2)O1 (stereo not given) | . | . | . | -7 | .
CN(C)C(=O)c1ccc(N=Nc2c(O)c3ccccc3[nH]c2=O)cc1 | . | . | . | 76* | .
Fc1ccc(-c2csc(Nc3ccccn3)n2)c(F)c1 | . | . | . | 57* | .
Cc1ccc(/C(N)=N/OC(=O)c2ccc(Cl)cc2Cl)cc1 | 57* | -45 | 106 | 67* | -10
CC(=O)c1ccc(OCCCC(=O)Nc2cc(S(=O)(=O)N3CCCCC3)ccc2C)cc1 | . | . | . | -19 | .
Nc1c(N(CCC2=CCCCC2)C(=O)COc2ccc(F)cc2)c(=O)[nH]c(=O)n1Cc1ccccc1 | . | . | . | 73* | .
CC1=NN(c2ccc(C)cc2)C(=O)/C1=C\c1ccc(Br)s1 | 29 | -4 | 126 | 4 | -35
CCOc1ccc(OCC)c(NC(=O)C2CCN(c3nn4c(=O)cc(C)nc4s3)CC2)c1 | 13 | -3 | 90 | 67* | 17
CCC(C)N(C(=O)CSc1nc2ccc(OC)cc2[nH]1)C1CCS(=O)(=O)C1 (stereo not given) | . | . | . | -6 | .
COc1ccc(N=C(C)C2C(=O)c3ccccc3C2=O)cc1 | . | . | . | 74* | .
O=C(CNC(=O)c1cccc(-n2cccc2)c1)Nc1ccccc1Br | . | . | . | 1 | .
Cc1cc(O)c(C(=O)/C=C/c2cccc([N+](=O)[O-])c2)c(=O)o1 | 15 | . | . | 33 | .
COC(=O)c1ccc(-c2nc(-c3cccs3)no2)cc1 | 34 | 52* | 30 | 58* | 91*
COCC(C)NC(=O)C1CC(=O)N(CCc2ccc(F)cc2)C1 (stereo not given) | . | . | . | -2 | .
CC(=NCc1ccncc1)C1=C(O)c2ccccc2C1=O | 50* | -5 | 95 | . | 13
SMILES | PPC-1+TRAIL kill | STAT1 inh | STAT3 activator | TRAIL sens C8 | STAT3 blocker
O=C(CCN1C(=O)NC2(CCCC2)C1=O)Nc1ccc(Sc2ccc(Br)cc2)cc1 | . | . | . | 9 | .
CCOc1ccc2nc(N3C(=O)CNC3=S)sc2c1 | 42 | . | . | 59* | .
Cc1ccc(Nc2cc(C)nc(N3CCOCC3)n2)cc1 | 25 | -17 | 134* | -2 | -34
COc1ccccc1C(=O)NCC(=O)NNC(=O)C1COc2ccccc2O1 (stereo not given) | . | . | . | 10 | .
CCOC1=C2CN(S(=O)(=O)c3ccc(C)cc3)C(c3cccc(Cl)c3)CC2NC(c2ccccc2)C1 (stereo not given) | . | . | . | -1 | .
COC(=O)c1ccc2nc(Nc3nc4c(F)cc(F)cc4s3)sc2c1 | 22 | 70* | 21 | 3 | 94*
O=C(CSc1nnc(NC(=O)c2ccccc2)s1)NC1CCCC1 | . | . | . | 57* | .
O=C(Nc1nc2cc3c(cc2s1)OCCO3)c1cccs1 | 21 | . | . | 63* | .
CCCc1cc(=O)oc2c3c(c4c(c12)OC(C)(C)C=C4)OC(C)C(C)C3O (stereo not given) | -18 | . | . | 78* | .

Source: PubChem BioAssay (several laboratories)
